From ChEMBL document CHEMBL1221232, “Synthesis and biological activity of 4''-O-acyl derivatives of 14- and 15-membered macrolides linked to omega-quinolone-carboxylic unit” (Bioorg Med Chem, 2010)
≈ marks a conversion by molar mass, not a printed value.

Columns and labels:
Staphylococcus aureus [1] = test: Antibacterial activity against erythromycin-sensitive Staphylococcus aureus ATCC 13709 by broth microdilution method; format: functional
Outline: (§1)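 MIC by CLSI broth microdilution. Inocula from agar-grown cultures: chocolate agar for H. influenzae, Columbia agar with 5% sheep blood for M. catarrhalis, Mueller-Hinton agar for S. aureus. Read as minimum inhibitory concentration in µg/mL.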

Staphylococcus aureus [2] = test: Antibacterial activity against macrolide, licosamide and streptogramin inducible-resistance Staphylococcus aureus 90256 by broth microdilution method; format: functional
Outline: (§2)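 MIC by CLSI broth microdilution. Staphylococci were grown on Mueller-Hinton agar before testing. The MIC is the lowest concentration inhibiting growth.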

Streptococcus pyogenes [3] = test: Antibacterial activity against macrolide, licosamide and streptogramin inducible-resistance Streptococcus pyogenes 11 by broth microdilution method; format: functional
Outline: (§3)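 MIC by CLSI broth microdilution, except that the streptococcal medium used 5% horse serum in place of lysed blood. Streptococcal inocula came from Columbia agar with 5% sheep blood. The MIC is the lowest concentration inhibiting growth.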

Staphylococcus aureus [4] = test: Antibacterial activity against efflux-mediated macrolide resistance Staphylococcus aureus PK1 by broth microdilution method; format: functional; outline: as §2
Streptococcus pneumoniae [5] = test: Antibacterial activity against inducible resistance to macrolide and constitutive resistance to lincosamide Streptococcus pneumoniae 134 GR M by broth microdilution method; format: functional; outline: as §3
Streptococcus pyogenes [6] = test: Antibacterial activity against constitutive MLS resistance Streptococcus pyogenes 166 GR-Micro by broth microdilution method; format: functional; outline: as §3
Moraxella catarrhalis = test: Antibacterial activity against Moraxella catarrhalis ATCC 23246 by broth microdilution method; format: functional; outline: as §1
Streptococcus pyogenes [7] = test: Antibacterial activity against efflux-mediated macrolide resistance Streptococcus pyogenes 2 by broth microdilution method; format: functional; outline: as §3
Haemophilus influenzae = test: Antibacterial activity against Haemophilus influenzae ATCC 49247 by broth microdilution method; format: functional; outline: as §1
Streptococcus pneumoniae [8] = test: Antibacterial activity against efflux-mediated macrolide resistance Streptococcus pneumoniae Ci137 by broth microdilution method; format: functional; outline: as §3
Streptococcus pneumoniae [9] = test: Antibacterial activity against constitutive MLS-resistance Streptococcus pneumoniae 58 by broth microdilution method; format: functional; outline: as §3
[10] = Oral bioavailability in Sprague-Dawley rat blood at 30 mg/kg; format: ADME, organism-based; conditions: whole blood
Outline: (§4)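 Po/iv crossover study in male Sprague-Dawley rats. Target doses were 30 mg/kg po (fasted) and 5 mg/kg iv (fed). Compound was given as a solution in 1.0% DMSO and 20% (w/v) Encapsin, in saline for iv or water for po, pH 3.5–4.0. Blood was sampled at several timepoints up to 1800 min and hemolyzed 1:1 with water.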

Rattus norvegicus [11] = test: Liver blood flow in Sprague-Dawley rat blood at 30 mg/kg, po and 5 mg/kg, iv; format: ADME, organism-based; conditions: in vivo; outline: as §4
[12] = Volume of distribution at steady state in Sprague-Dawley rat blood at 30 mg/kg, po and 5 mg/kg, iv; format: ADME, organism-based; conditions: whole blood, read-out: Vdss; outline: as §4
Rattus norvegicus [13] = test: Clearance in Sprague-Dawley rat blood as % of liver blood flow at 30 mg/kg, po and 5 mg/kg, iv; format: ADME, organism-based; conditions: in vivo; outline: as §4

CC[C@H]1OC(=O)[C@H](C)[C@@H](O[C@@H]2O[C@@H](C)C[C@](C)(OC)[C@H]2OC(=O)CCOCCOCCCc2ccc3c(c2)c(=O)c(C(=O)O)cn3CC)[C@H](C)[C@@H](O[C@@H]2O[C@H](C)C[C@H](N(C)C)[C@H]2O)[C@](C)(OC)C[C@@H](C)C(=O)[C@H](C)[C@H]2N(C)C(=O)O[C@]12C
MIC (Staphylococcus aureus [1]): ≤ 0.125 µg/mL
MIC (Staphylococcus aureus [2]): 0.25 µg/mL (≈ 0.215 µM)
MIC (Streptococcus pyogenes [3]): ≤ 0.125 µg/mL
MIC (Staphylococcus aureus [4]): 0.5 µg/mL (≈ 0.431 µM)
MIC (Streptococcus pneumoniae [5]): ≤ 0.125 µg/mL
MIC (Streptococcus pyogenes [6]): ≤ 0.125 µg/mL
MIC (Moraxella catarrhalis): ≤ 0.125 µg/mL
MIC (Streptococcus pyogenes [7]): ≤ 0.125 µg/mL
MIC (Haemophilus influenzae): 1 µg/mL (≈ 0.862 µM)
MIC (Streptococcus pneumoniae [8]): ≤ 0.125 µg/mL
MIC (Streptococcus pneumoniae [9]): ≤ 0.125 µg/mL

CCCn1cc(C(=O)O)c(=O)c2cc(CCCOCCOCCC(=O)O[C@H]3[C@H](C)O[C@@H](O[C@H]4[C@H](C)[C@@H](O[C@@H]5O[C@H](C)C[C@H](N(C)C)[C@H]5O)[C@](C)(O)C[C@@H](C)CN(C)[C@H](C)[C@@H](O)[C@](C)(O)[C@@H](CC)OC(=O)[C@@H]4C)C[C@@]3(C)OC)ccc21
MIC (Staphylococcus aureus [1]): ≤ 0.125 µg/mL
MIC (Staphylococcus aureus [2]): ≤ 0.125 µg/mL
MIC (Streptococcus pyogenes [3]): ≤ 0.125 µg/mL
MIC (Staphylococcus aureus [4]): ≤ 0.125 µg/mL
MIC (Streptococcus pneumoniae [5]): ≤ 0.125 µg/mL
MIC (Streptococcus pyogenes [6]): 0.25 µg/mL (≈ 0.22 µM)
MIC (Moraxella catarrhalis): 0.5 µg/mL (≈ 0.44 µM)
MIC (Streptococcus pyogenes [7]): ≤ 0.125 µg/mL
MIC (Haemophilus influenzae): 1 µg/mL (≈ 0.88 µM)
MIC50 (Haemophilus influenzae): 1 µg/mL (≈ 0.88 µM)
MIC90 (Haemophilus influenzae): 2 µg/mL (≈ 1.76 µM)
MIC (Streptococcus pneumoniae [8]): ≤ 0.125 µg/mL
MIC (Streptococcus pneumoniae [9]): ≤ 0.125 µg/mL

CC[C@H]1OC(=O)[C@H](C)C(=O)[C@H](C)[C@@H](O[C@@H]2O[C@H](C)C[C@H](N(C)C)[C@H]2O)[C@](C)(OC)C[C@@H](C)C(=O)[C@H](C)[C@H]2N(CCCCn3cnc(-c4cccnc4)c3)C(=O)O[C@]12C [TELITHROMYCIN]
MIC (Staphylococcus aureus [1]): ≤ 0.125 µg/mL
MIC (Staphylococcus aureus [2]): ≤ 0.125 µg/mL
MIC (Streptococcus pyogenes [3]): ≤ 0.125 µg/mL
MIC (Staphylococcus aureus [4]): ≤ 0.125 µg/mL
MIC (Streptococcus pneumoniae [5]): 0.25 µg/mL (≈ 0.308 µM)
MIC (Streptococcus pyogenes [6]): 16 µg/mL (≈ 19.7 µM)
MIC (Moraxella catarrhalis): ≤ 0.125 µg/mL
MIC (Streptococcus pyogenes [7]): 0.5 µg/mL (≈ 0.616 µM)
MIC (Haemophilus influenzae): 2 µg/mL (≈ 2.46 µM)
MIC (Streptococcus pneumoniae [8]): 0.25 µg/mL (≈ 0.308 µM)
MIC (Streptococcus pneumoniae [9]): 0.25 µg/mL (≈ 0.308 µM)

CC[C@H]1OC(=O)[C@H](C)[C@@H](O[C@@H]2O[C@@H](C)C[C@](C)(OC)[C@H]2OC(=O)CCOCCOCCCc2ccc3c(c2)c(=O)c(C(=O)O)cn3CC)[C@H](C)[C@@H](O[C@@H]2O[C@H](C)C[C@H](N(C)C)[C@H]2O)[C@](C)(OC)C[C@@H](C)C(=O)[C@H](C)[C@H]2NC(=O)O[C@@]21C
MIC (Staphylococcus aureus [1]): ≤ 0.125 µg/mL
MIC (Staphylococcus aureus [2]): ≤ 0.125 µg/mL
MIC (Streptococcus pyogenes [3]): ≤ 0.125 µg/mL
MIC (Staphylococcus aureus [4]): ≤ 0.125 µg/mL
MIC (Streptococcus pneumoniae [5]): ≤ 0.125 µg/mL
MIC (Streptococcus pyogenes [6]): ≤ 0.125 µg/mL
MIC (Moraxella catarrhalis): 1 µg/mL (≈ 0.872 µM)
MIC (Streptococcus pyogenes [7]): ≤ 0.125 µg/mL
MIC (Haemophilus influenzae): 1 µg/mL (≈ 0.872 µM)
MIC50 (Haemophilus influenzae): 2 µg/mL (≈ 1.74 µM)
MIC90 (Haemophilus influenzae): 4 µg/mL (≈ 3.49 µM)
MIC (Streptococcus pneumoniae [8]): ≤ 0.125 µg/mL
MIC (Streptococcus pneumoniae [9]): ≤ 0.125 µg/mL

CC[C@H]1OC(=O)[C@H](C)[C@@H](O[C@H]2C[C@@](C)(OC)[C@@H](OC(=O)CCOCCOCCCc3ccc4c(c3)c(=O)c(C(=O)O)cn4C3CC3)[C@H](C)O2)[C@H](C)[C@@H](O[C@@H]2O[C@H](C)C[C@H](N(C)C)[C@H]2O)[C@](C)(O)C[C@@H](C)CN(C)[C@H](C)[C@@H](O)[C@]1(C)O
bioavailability [10]: 16%
MIC (Staphylococcus aureus [1]): ≤ 0.125 µg/mL
LBF (Rattus norvegicus [11]): 43%
MIC (Staphylococcus aureus [2]): ≤ 0.125 µg/mL
Vd [12]: 10.5 L/kg
MIC (Streptococcus pyogenes [3]): ≤ 0.125 µg/mL
MIC (Staphylococcus aureus [4]): ≤ 0.125 µg/mL
MIC (Streptococcus pneumoniae [5]): 0.25 µg/mL (≈ 0.22 µM)
MIC (Streptococcus pyogenes [6]): 0.5 µg/mL (≈ 0.441 µM)
MIC (Moraxella catarrhalis): 0.5 µg/mL (≈ 0.441 µM)
MIC (Streptococcus pyogenes [7]): ≤ 0.125 µg/mL
MIC (Haemophilus influenzae): 2 µg/mL (≈ 1.76 µM)
MIC50 (Haemophilus influenzae): 1 µg/mL (≈ 0.882 µM)
MIC90 (Haemophilus influenzae): 2 µg/mL (≈ 1.76 µM)
MIC (Streptococcus pneumoniae [8]): ≤ 0.125 µg/mL
MIC (Streptococcus pneumoniae [9]): ≤ 0.125 µg/mL

CC[C@H]1OC(=O)[C@H](C)[C@@H](O[C@H]2C[C@@](C)(OC)[C@@H](OC(=O)CCOCCOCCCc3ccc4c(c3)c(=O)c(C(=O)O)cn4CC)[C@H](C)O2)[C@H](C)[C@@H](O[C@@H]2O[C@H](C)C[C@H](N(C)C)[C@H]2O)[C@](C)(O)C[C@@H](C)CN(C)[C@H](C)[C@@H](O)[C@]1(C)O
bioavailability [10]: 22%
MIC (Staphylococcus aureus [1]): ≤ 0.125 µg/mL
MIC (Staphylococcus aureus [2]): 0.25 µg/mL (≈ 0.223 µM)
Vd [12]: 10.4 L/kg
MIC (Streptococcus pyogenes [3]): ≤ 0.125 µg/mL
MIC (Staphylococcus aureus [4]): 0.25 µg/mL (≈ 0.223 µM)
Fraction of Liver Blood Flow (Rattus norvegicus [13]): 35%
MIC (Streptococcus pneumoniae [5]): 0.25 µg/mL (≈ 0.223 µM)
MIC (Streptococcus pyogenes [6]): ≤ 0.125 µg/mL
MIC (Moraxella catarrhalis): ≤ 0.125 µg/mL
MIC (Streptococcus pyogenes [7]): ≤ 0.125 µg/mL
MIC (Haemophilus influenzae): 1 µg/mL (≈ 0.891 µM)
MIC50 (Haemophilus influenzae): 1 µg/mL (≈ 0.891 µM)
MIC90 (Haemophilus influenzae): 2 µg/mL (≈ 1.78 µM)
MIC (Streptococcus pneumoniae [8]): ≤ 0.125 µg/mL
MIC (Streptococcus pneumoniae [9]): ≤ 0.125 µg/mL

CC[C@H]1OC(=O)[C@H](C)[C@@H](O[C@@H]2O[C@@H](C)C[C@](C)(OC)[C@H]2OC(=O)CCOCCOCCCc2ccc3c(c2)c(=O)c(C(=O)O)cn3CC)[C@H](C)[C@@H](O[C@@H]2O[C@H](C)C[C@H](N(C)C)[C@H]2O)[C@](C)(O)C[C@@H](C)/C(=N\OCOCCOC)[C@H](C)[C@@H](O)[C@]1(C)O
MIC (Staphylococcus aureus [1]): 0.5 µg/mL (≈ 0.413 µM)
MIC (Staphylococcus aureus [2]): 8 µg/mL (≈ 6.61 µM)
MIC (Streptococcus pyogenes [3]): ≤ 0.125 µg/mL
MIC (Staphylococcus aureus [4]): 1 µg/mL (≈ 0.826 µM)
MIC (Streptococcus pneumoniae [5]): 0.5 µg/mL (≈ 0.413 µM)
MIC (Streptococcus pyogenes [6]): 1 µg/mL (≈ 0.826 µM)
MIC (Moraxella catarrhalis): 1 µg/mL (≈ 0.826 µM)
MIC (Streptococcus pyogenes [7]): ≤ 0.125 µg/mL
MIC (Haemophilus influenzae): 4 µg/mL (≈ 3.3 µM)
MIC (Streptococcus pneumoniae [8]): ≤ 0.125 µg/mL
MIC (Streptococcus pneumoniae [9]): 1 µg/mL (≈ 0.826 µM)

CC[C@H]1OC(=O)[C@H](C)[C@@H](O[C@H]2C[C@@](C)(OC)[C@@H](O)[C@H](C)O2)[C@H](C)[C@@H](O[C@@H]2O[C@H](C)C[C@H](N(C)C)[C@H]2O)[C@](C)(O)C[C@@H](C)CN(C)[C@H](C)[C@@H](O)[C@]1(C)O [AZITHROMYCIN]
MIC (Staphylococcus aureus [1]): 0.5 µg/mL (≈ 0.668 µM)
MIC (Staphylococcus aureus [2]): > 64 µg/mL
MIC (Streptococcus pyogenes [3]): > 64 µg/mL
MIC (Staphylococcus aureus [4]): > 64 µg/mL
MIC (Streptococcus pneumoniae [5]): > 64 µg/mL
MIC (Streptococcus pyogenes [6]): > 64 µg/mL
MIC (Moraxella catarrhalis): ≤ 0.125 µg/mL
MIC (Streptococcus pyogenes [7]): 8 µg/mL (≈ 10.7 µM)
MIC (Haemophilus influenzae): 1 µg/mL (≈ 1.34 µM)
MIC50 (Haemophilus influenzae): 1 µg/mL (≈ 1.34 µM)
MIC90 (Haemophilus influenzae): 2 µg/mL (≈ 2.67 µM)
MIC (Streptococcus pneumoniae [8]): 8 µg/mL (≈ 10.7 µM)
MIC (Streptococcus pneumoniae [9]): > 64 µg/mL
